Assay results collected from several papers.
Compare with care: the assays were run in different laboratories.
Target: cGMP-dependent protein kinase 2 (PRKG2, Homo sapiens, UniProt Q13237)
Sequence (Q13237 1-762, as in one of the studies): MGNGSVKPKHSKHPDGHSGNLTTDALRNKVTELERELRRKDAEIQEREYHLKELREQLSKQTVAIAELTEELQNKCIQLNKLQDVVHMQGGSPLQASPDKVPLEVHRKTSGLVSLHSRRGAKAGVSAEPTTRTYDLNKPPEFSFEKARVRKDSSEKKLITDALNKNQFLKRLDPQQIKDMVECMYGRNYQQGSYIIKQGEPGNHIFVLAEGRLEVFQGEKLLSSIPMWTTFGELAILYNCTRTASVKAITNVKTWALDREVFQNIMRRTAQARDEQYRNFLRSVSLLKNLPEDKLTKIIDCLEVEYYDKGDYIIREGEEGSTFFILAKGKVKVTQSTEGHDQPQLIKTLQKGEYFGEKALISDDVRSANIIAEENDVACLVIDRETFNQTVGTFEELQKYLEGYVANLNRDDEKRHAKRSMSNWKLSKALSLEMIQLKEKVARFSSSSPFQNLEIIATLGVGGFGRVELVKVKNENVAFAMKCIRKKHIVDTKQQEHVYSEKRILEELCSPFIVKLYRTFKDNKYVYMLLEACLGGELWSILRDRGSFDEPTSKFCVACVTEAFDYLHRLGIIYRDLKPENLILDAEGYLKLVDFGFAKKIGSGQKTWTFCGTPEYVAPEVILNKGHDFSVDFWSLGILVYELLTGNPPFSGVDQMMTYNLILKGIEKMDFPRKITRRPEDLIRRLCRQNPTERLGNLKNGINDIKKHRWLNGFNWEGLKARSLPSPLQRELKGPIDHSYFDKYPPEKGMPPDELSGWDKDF

SMILES	observed	method	concentration	remaining binding [%]
O=C(Nc1c[nH]nc1C(=O)NC1CCNCC1)c1cc(F)cc(F)c1	binding	competition with immobilised ligand	1 µM	91
Cc1cnc(Nc2ccc(C(=O)N3CCC(N4CCCC4)CC3)cc2)nc1-c1cc2ccccc2s1	binding	competition with immobilised ligand	1 µM	2.8
c1cnn2ncc(-c3ccnc(N4CCC45COC5)n3)c2c1	binding	–	1 µM	82
O=C1CCc2cc(Nc3cc(OC4CCOCC4)c([N+](=O)[O-])cc3Cl)ccc2N1	cell-free assay	competition with immobilised ligand	1 µM	85
C[C@@H](c1ccc(-n2cnc3c(N)ncnc32)cc1)N1CCc2nn(C)c(Cc3ccccc3)c2C1=O	binding	competition with immobilised ligand	0.1 µM	73
CN(c1nccc(-c2cnn3ncccc23)n1)C1CC1	binding	–	1 µM	100
CCS(=O)(=O)c1cc2cc(C[C@@](O)(CC(C)(C)c3ccc(F)cc3C(N)=O)C(F)(F)F)[nH]c2cn1	cell-free assay	competition with immobilised ligand	1 µM	86
CN(C)c1nccc(-c2cnn3ncccc23)n1	binding	–	1 µM	100
C[C@H](c1ccc(F)cc1)N(Cc1cccc(C(=O)O)c1)C(=O)c1cnc2ccccc2c1	cell-free assay	competition with immobilised ligand	1 µM	100
COc1cnc(Nc2cccc(S(N)(=O)=O)c2)nc1N1CCN(c2ccccc2)CC1	binding	competition with immobilised ligand	1 µM	92
CNCc1ccccc1-c1csc([C@H](C)Nc2nc(C)nc3cc(OC)c(OC)cc23)c1	cell-free assay	competition with immobilised ligand	1 µM	93
CCN1CCN(Cc2ccc(C(=O)Nc3ccc(C)c(Oc4ccc5c(c4)CC(=O)N5)c3)cc2C(F)(F)F)CC1	binding	competition with immobilised ligand	1 µM	100
F[C@@H]1CCN(c2nccc(-c3cnn4ncccc34)n2)C1	binding	–	1 µM	93
CCC(=N\O)/C(C)=C/c1ccc(F)cc1	cell-free assay	competition with immobilised ligand	1 µM	79
O=C(c1ccc(Nc2ncc(Cl)c(-c3cc4ccccc4s3)n2)cc1)N1CCC(N2CCCC2)CC1	binding	competition with immobilised ligand	1 µM	13
CN(CCCC(F)(F)F)c1nccc(-c2cnn3ncccc23)n1	binding	–	1 µM	96
Nc1ncc2c(n1)-c1c([nH]c3ccc(C#CC4CC4)cc13)CCCC2	binding	competition with immobilised ligand	1 µM	80
COc1ncc2cc3ccccc3nc2c1C#N	cell-free assay	competition with immobilised ligand	5 µM	100
CN(C)C(=O)Cn1cc(-c2nc(C3(c4ccc(-c5cnc(N)nc5)cc4)CC3)no2)cn1	cell-free assay	competition with immobilised ligand	1 µM	100
O=C(NCCCN1CCOCC1)c1ccc(Nc2nccc(-c3cc4ccccc4s3)n2)cc1	binding	competition with immobilised ligand	1 µM	43
N[C@H]1CCN(c2nccc(-c3cnn4ncccc34)n2)C1	binding	–	1 µM	91
NS(=O)(=O)c1cc(NC(=O)C2(c3ccccc3Cl)CC2)ccc1Oc1cccc(Cl)c1	cell-free assay	competition with immobilised ligand	1 µM	100
